Test results: ChEMBL document CHEMBL3232816, “Substituted E-3-(3-indolylmethylene)1,3-dihydroindol-2-ones with antiproliferative activity. Study of the effects on HL-60 leukemia cells” (2014)
Activity calls are given as the source filed them. The rule behind the calls is not given here.

Assays:
[1] = system: HL-60; assay: Cell cycle arrest in human HL60 cells assessed as accumulation at G0-G1 phase at 1 uM after 24 hrs by propidium iodide staining-based flow cytometric analysis (reference value: 32.4%); format: functional
[2] = Cytotoxicity against human CNS cancer cells after 48 hrs; format: functional; details: Cancer cell lines
How it was run: (§1)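 NCI 60-line panel. Compounds were dissolved in DMSO and tested at five 10-fold dilutions, the highest 10^-4 M (10^-3 M where footnoted), over 48 h of incubation. The readouts were GI50, TGI and LC50 in μM, with the panel mean also given. Only compounds passing a 10^-5 M single-dose prescreen were tested; some were repeated and averaged over two experiments.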

[3] = Cytotoxicity against human breast cancer cells after 48 hrs; format: functional; details: Cancer cell lines; how it was run: as §1
[4] = system: HL-60; assay: Cell cycle arrest in human HL60 cells assessed as accumulation at G2-M phase at 1 uM after 24 hrs by propidium iodide staining-based flow cytometric analysis (reference value: 10.7%); format: functional
[5] = Cytotoxicity against human prostate cancer cells after 48 hrs; format: functional; details: Cancer cell lines; how it was run: as §1
[6] = Cytotoxicity against human colon cancer cells after 48 hrs; format: functional; details: Cancer cell lines; how it was run: as §1
[7] = system: HL-60; assay: Induction of apoptosis in human HL60 cells assessed as increase in caspase proteolytic activity using DEVD as substrate at 1 uM after 24 hrs by fluorometric analysis; format: functional, cell-based
How it was run: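 After 24 h exposure of HL-60 cells to 1 μM compound or DMSO vehicle, DEVD-hydrolysing caspase (DEVDase) activity was measured fluorometrically in cell extracts. Means ± s.e.m. of three determinations.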

[8] = system: HL-60; assay: Cytotoxicity against human HL60 cells assessed as growth inhibition at 1 uM measured up to 48 hrs; format: functional, cell-based
How it was run: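 HL-60 cells, RPMI 1640 with 10% fetal calf serum and 2 mM glutamine, 37 °C, 5% CO2. Cells received 1 μM compound diluted from a 10 mmol/L DMSO stock; controls got equal DMSO. Viable cells were counted daily to follow total cell number. Means ± s.e.m. of three determinations.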

[9] = system: HL-60; assay: Induction of apoptosis in human HL60 cells assessed as increase in intracellular free Ca2+ level at 1 uM after 24 hrs by INDO-1/AM probe-based fluorometric analysis; format: functional, cell-based
How it was run: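 They were stained with 5 μM INDO-1/AM, excited at 346 nm, and emission read at 405/485 nm. Rmin came from 5 mM EDTA/EGTA plus 5 μM digitonin, Rmax from 10 mM CaCl2. Free Ca2+ was calculated with Kd […]. Means ± s.e.m., n=3.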

[10] = Cytotoxicity against human melanoma cells after 48 hrs; format: functional; details: Melanoma cell; how it was run: as §1
[11] = system: HL-60; assay: Induction of apoptosis in human HL60 cells assessed as increase in intracellular free Mg2+ level at 1 uM after 24 hrs by Mag-Fura2 probe-based fluorometric analysis; format: functional, cell-based
How it was run: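 They were loaded with 5 μM Mag-Fura2 for 60 min at 37 °C in the dark, washed, and held 45 min at room temperature. Emission at 510 nm was read with excitation at 335/370 nm. Rmin came from 5 mM EDTA/EGTA then 0.1% Triton X-100, Rmax from MgSO4. Free Mg2+ was calculated with Kd 2.1 mM, in triplicate.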

[12] = system: HL-60; assay: Induction of apoptosis in human HL60 cells assessed as increase in oxidative stress at 1 uM after 24 hrs by DCFDA staining; format: functional, cell-based
How it was run: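 Intracellular peroxides in HL-60 cells treated 24 h with 1 μM compound or DMSO. Cells were loaded with 5 μM DCF-DA for 30 min at 37 °C, then DCF fluorescence was acquired by flow cytometry with logarithmic amplification. Means ± s.e.m., n=3.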

[13] = system: HL-60; assay: Effect on autophagy in human HL60 cells by acridine orange staining; format: functional, cell-based
[14] = system: HL-60; assay: Induction of apoptosis in human HL60 cells assessed as early apoptotic cells at 1 uM after 24 hrs by annexin V-FLUOS staining-based flow cytometric analysis (reference value: 4%); format: functional
[15] = Cytotoxicity against human leukemia cells after 48 hrs; format: functional; details: Leukemia cell; how it was run: as §1
[16] = Cytotoxicity against human ovarian cancer cells after 48 hrs; format: functional; details: Cancer cell lines; how it was run: as §1
[17] = system: HL-60; assay: Cell cycle arrest in human HL60 cells assessed as accumulation at S phase at 1 uM after 24 hrs by propidium iodide staining-based flow cytometric analysis (reference value: 56.9%); format: functional
[18] = Cytotoxicity against human renal cancer cells after 48 hrs; format: functional; details: Cancer cell lines; how it was run: as §1
[19] = Cytotoxicity against human NSCLC cells after 48 hrs; format: functional; how it was run: as §1
[20] = system: HL-60; assay: Effect on autophagy in human HL60 cells by LC3 protein processing assay; format: functional, cell-based
[21] = read-out: LC50 (the source's name)

Question: Which results are given for `COc1ccc(CCn2c(Cl)c(/C=C3/C(=O)Nc4ccccc43)c3ccccc32)cc1`?
Answer: Activity [1]: 16.7%; GI50 [2]: 0.34 µM; TGI [2]: 8.32 µM; CC50 [2, 21]: 58.9 µM; GI50 [3]: 0.32 µM; TGI [3]: 6.31 µM; Activity [4]: 69.3%; GI50 [5]: 0.35 µM; TGI [5]: 19.5 µM; CC50 [5, 21]: 55 µM; GI50 [6]: 0.28 µM; TGI [6]: 1.82 µM; CC50 [6, 21]: 52.5 µM; Activity [7]: Active; growth inhibition (GI) [8]: Active; Activity [9]: Active; GI50 [10]: 0.46 µM; LC50 [10]: 63.1 µM; TGI [10]: 9.12 µM; Activity [11]: Active; Activity [12]: Active; Activity [13]: Active; Activity [14]: 50%; GI50 [15]: 0.35 µM; TGI [15]: 15.5 µM; GI50 [16]: 0.34 µM; LC50 [16]: 69.2 µM; TGI [16]: 13.5 µM; Activity [17]: 14%; GI50 [18]: 0.48 µM; LC50 [18]: 72.4 µM; TGI [18]: 18.6 µM; GI50 [19]: 0.43 µM; LC50 [19]: 74.1 µM; TGI [19]: 15.1 µM; Activity [20]: Active
